# Assays:
# Saccharomyces cerevisiae [1] = assay: Antifungal activity against Saccharomyces cerevisiae; format: functional
# Method in brief: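 Broth microdilution following EUCAST for fermentative yeasts, in flat-bottom plates with RPMI 1640 plus 2% glucose. Inoculum was 0.5 × 10^5 to 2.5 × 10^5 CFU/ml. End points were read spectrophotometrically at 24 h: ≥90% growth reduction versus a drug-free control for amphotericin B, and 50% OD reduction for azoles and caspofungin. MFC was the lowest concentration giving 99% killing.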
# [2] = Antifungal activity against Rhinocladiella aquaspersa; format: functional
# Method in brief: (§1)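 Dematiaceous fungi were tested by the EUCAST spore-forming mold reference procedure: flat-bottom microdilution plates, RPMI 1640 plus 2% glucose, inoculum 2 × 105 to 5 × 10^5 CFU/ml. Endpoints were read visually at 24 and 48 h. Polyenes and azoles: 100% growth reduction vs drug-free control. CPF: minimum effective concentration. Run in duplicate and repeated twice.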
# Clavispora lusitaniae [3] = assay: Antifungal activity against Candida lusitaniae; format: functional
# Method in brief: (§2)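 Broth microdilution in flat-bottom plates in RPMI 1640 with 2% glucose; inoculum 0.5 × 105 to 2.5 × 10^5 CFU/ml. MICs were read spectrophotometrically at 24 h. AMB endpoint: ≥90% growth reduction vs drug-free control well. Azole and CPF endpoint: 50% reduction in optical density. MFC was taken as the lowest concentration giving 99% killing.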
# Pichia kudriavzevii [4] = assay: Antifungal activity against Candida krusei by EUCAST method; format: functional; method in brief: as §2
# Candida albicans [5] = assay: Antifungal activity against Candida albicans by EUCAST method; format: functional; method in brief: as §2
# Trichosporon asahii [6] = assay: Antifungal activity against Trichosporon asahii by EUCAST method; format: functional
# Method in brief: (§3)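 Nonfermentative yeasts were tested by the EUCAST microdilution recommendations with one change: plates were sealed and agitated at 350 rpm and 30°C for 48 h.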
# Aspergillus fumigatus [7] = assay: Antifungal activity against Aspergillus fumigatus by EUCAST method; format: functional
# Rhizomucor [8] = assay: Antifungal activity against Rhizomucor species by EUCAST method; format: functional
# Method in brief: (§4)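 Broth microdilution following the EUCAST reference procedure for spore-forming moulds, in flat-bottom plates with RPMI 1640 plus 2% glucose. Inoculum was 2 × 10^5 to 5 × 10^5 CFU/ml. MICs were read visually at 24 and 48 h as 100% growth reduction versus a drug-free control for polyenes and azoles. MEC was used for caspofungin. Tests were run in duplicate and repeated twice.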
# Saccharomyces cerevisiae [9] = assay: Antifungal activity against Saccharomyces cerevisiae by EUCAST method; format: functional
# Method in brief: (§5)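 EUCAST broth microdilution for yeasts in flat-bottom plates, RPMI 1640 with 2% glucose, inoculum 0.5 × 105 to 2.5 × 10^5 CFU/ml. […] MFC is the lowest concentration giving 99% killing.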
# Sporothrix schenckii [10] = assay: Antifungal activity against Sporothrix schenckii by EUCAST method; format: functional; method in brief: as §4
# Trichosporon asahii [11] = assay: Antifungal activity against Trichosporon asahii; format: functional; method in brief: as §3
# Mucor [12] = assay: Antifungal activity against Mucor species; format: functional
# [13] = Antifungal activity against Cryptococcus neoformans var. neoformans; format: functional; conditions: Cryptococcus deneoformans
# Method in brief: (§6)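 EUCAST yeast microdilution, modified for nonfermentative yeasts: plates were sealed and agitated at 350 rpm and 30°C for 48 h.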
# [14] = Antifungal activity against Cryptococcus neoformans var. neoformans by EUCAST method; format: functional; conditions: Cryptococcus deneoformans; method in brief: as §6
# Curvularia australiensis [15] = assay: Antifungal activity against Bipolaris australiensis; format: functional; method in brief: as §1
# Aspergillus flavus [16] = assay: Antifungal activity against Aspergillus flavus by EUCAST method; format: functional
# Mucor hiemalis [17] = assay: Antifungal activity against Mucor hiemalis by EUCAST method; format: functional
# Rhizopus arrhizus [18] = assay: Antifungal activity against Rhizopus oryzae; format: functional; method in brief: as §4
# Lomentospora prolificans = assay: Antifungal activity against Scedosporium prolificans; format: functional; method in brief: as §4
# Penicillium sp. [19] = assay: Antifungal activity against Penicillium species by EUCAST method; format: functional
# Curvularia australiensis [20] = assay: Antifungal activity against Bipolaris australiensis by EUCAST method; format: functional; method in brief: as §1
# Cryptococcus gattii [21] = assay: Antifungal activity against Cryptococcus neoformans var. gattii; format: functional, Cryptococcus bacillisporus; method in brief: as §6
# Scedosporium apiospermum [22] = assay: Antifungal activity against Scedosporium apiospermum; format: functional; method in brief: as §4
# Lichtheimia corymbifera [23] = assay: Antifungal activity against Absidia corymbifera by EUCAST method; format: functional
# [24] = Antifungal activity against Rhizopus microsporus var. oligosporus by EUCAST method; format: functional; method in brief: as §4
# Talaromyces marneffei [25] = assay: Antifungal activity against Penicillium marneffei; format: functional
# Trichosporon inkin [26] = assay: Antifungal activity against Trichosporon inkin; format: functional; method in brief: as §3
# Curvularia lunata [27] = assay: Antifungal activity against Curvularia lunata; format: functional
# Fusarium oxysporum [28] = assay: Antifungal activity against Fusarium oxysporum by EUCAST method; format: functional
# Aspergillus flavus [29] = assay: Antifungal activity against Aspergillus flavus; format: functional
# Lichtheimia corymbifera [30] = assay: Antifungal activity against Absidia corymbifera; format: functional
# Candida tropicalis [31] = assay: Antifungal activity against Candida tropicalis by EUCAST method; format: functional; method in brief: as §2
# [32] = Antifungal activity against Rhizopus microsporus var. oligosporus; format: functional; method in brief: as §4
# Trichosporon inkin [33] = assay: Antifungal activity against Trichosporon inkin by EUCAST method; format: functional; method in brief: as §3
# Aspergillus terreus [34] = assay: Antifungal activity against Aspergillus terreus; format: functional
# Clavispora lusitaniae [35] = assay: Antifungal activity against Candida lusitaniae by EUCAST method; format: functional; method in brief: as §2
# Absidia [36] = assay: Antifungal activity against Absidia species; format: functional
# Cryptococcus gattii [37] = assay: Antifungal activity against Cryptococcus neoformans var. gattii by EUCAST method; format: functional, Cryptococcus bacillisporus; method in brief: as §6
# Cunninghamella [38] = assay: Antifungal activity against Cunninghamella species; format: functional
# Nakaseomyces glabratus [39] = assay: Antifungal activity against Candida glabrata; format: functional; method in brief: as §2
# Candida tropicalis [40] = assay: Antifungal activity against Candida tropicalis; format: functional; method in brief: as §2
# Geotrichum candidum [41] = assay: Antifungal activity against Geotrichum candidum; format: functional
# Mucor hiemalis [42] = assay: Antifungal activity against Mucor hiemalis; format: functional
# Aspergillus fumigatus [43] = assay: Antifungal activity against Aspergillus fumigatus; format: functional
# Penicillium sp. [44] = assay: Antifungal activity against Penicillium species; format: functional
# Fusarium oxysporum [45] = assay: Antifungal activity against Fusarium oxysporum; format: functional
# Rhizopus [46] = assay: Antifungal activity against Rhizopus species by EUCAST method; format: functional; method in brief: as §4
# Scedosporium apiospermum [47] = assay: Antifungal activity against Scedosporium apiospermum by EUCAST method; format: functional; method in brief: as §4
# Aspergillus terreus [48] = assay: Antifungal activity against Aspergillus terreus by EUCAST method; format: functional
# Candida parapsilosis [49] = assay: Antifungal activity against Candida parapsilosis; format: functional; conditions: Lodderomyces parapsilosis; method in brief: as §2
# Fusarium solani [50] = assay: Antifungal activity against Fusarium solani; format: functional
# Rhizomucor [51] = assay: Antifungal activity against Rhizomucor species; format: functional
# Cunninghamella [52] = assay: Antifungal activity against Cunninghamella species by EUCAST method; format: functional
# Sporothrix schenckii [53] = assay: Antifungal activity against Sporothrix schenckii; format: functional; method in brief: as §4
# Rhizopus arrhizus [54] = assay: Antifungal activity against Rhizopus oryzae by EUCAST method; format: functional; method in brief: as §4
# Rhizopus [55] = assay: Antifungal activity against Rhizopus species; format: functional; method in brief: as §4
# Nakaseomyces glabratus [56] = assay: Antifungal activity against Candida glabrata by EUCAST method; format: functional; method in brief: as §2
# [57] = test system: Meyerozyma guilliermondii; assay: Antifungal activity against Candida guilliermondii; format: functional; method in brief: as §2
# Talaromyces marneffei [58] = assay: Antifungal activity against Penicillium marneffei by EUCAST method; format: functional
# Absidia [59] = assay: Antifungal activity against Absidia species by EUCAST method; format: functional
# [60] = test system: Meyerozyma guilliermondii; assay: Antifungal activity against Candida guilliermondii by EUCAST method; format: functional; method in brief: as §2
# Pichia kudriavzevii [61] = assay: Antifungal activity against Candida krusei; format: functional; method in brief: as §5
# Mucor [62] = assay: Antifungal activity against Mucor species by EUCAST method; format: functional
# Aspergillus niger [63] = assay: Antifungal activity against Aspergillus niger by EUCAST method; format: functional
# Candida parapsilosis [64] = assay: Antifungal activity against Candida parapsilosis by EUCAST method; format: functional; conditions: Lodderomyces parapsilosis; method in brief: as §2
# Candida albicans [65] = assay: Antifungal activity against Candida albicans; format: functional; method in brief: as §2
# Aspergillus niger [66] = assay: Antifungal activity against Aspergillus niger; format: functional
# Curvularia lunata [67] = assay: Antifungal activity against Curvularia lunata by EUCAST method; format: functional; method in brief: as §1
# Geotrichum candidum [68] = assay: Antifungal activity against Geotrichum candidum by EUCAST method; format: functional
# [69] = Antifungal activity against Rhinocladiella aquaspersa by EUCAST method; format: functional; method in brief: as §1
# Fusarium solani [70] = assay: Antifungal activity against Fusarium solani by EUCAST method; format: functional
smiles,measurement,setting,value
C[C@@H]1[C@H](O)[C@@H](C)/C=C/C=C/C=C/C=C/C=C/C=C/C=C/[C@H](O[C@@H]2O[C@H](C)[C@@H](O)[C@H](N)[C@@H]2O)C[C@@H]2O[C@](O)(C[C@@H](O)C[C@@H](O)[C@H](O)CC[C@@H](O)C[C@@H](O)CC(=O)O[C@H]1C)C[C@H](O)[C@H]2C(=O)O [AMPHOTERICIN B],MFC,Saccharomyces cerevisiae [1],> 4 µg/mL
same,MFC,[2],1 µg/mL
same,MFC,Clavispora lusitaniae [3],4 µg/mL
same,MIC,Pichia kudriavzevii [4],0.51 µg/mL
same,MIC,Candida albicans [5],0.12 µg/mL
same,MIC,Trichosporon asahii [6],1.5 µg/mL
same,MIC,Aspergillus fumigatus [7],0.69 µg/mL
same,MIC,Rhizomucor [8],0.58 µg/mL
same,MIC,Saccharomyces cerevisiae [9],0.66 µg/mL
same,MIC,Sporothrix schenckii [10],2.5 µg/mL
same,MFC,Trichosporon asahii [11],4 µg/mL
same,MFC,Mucor [12],1 µg/mL
same,MFC,[13],1 µg/mL
same,MIC,[14],0.75 µg/mL
same,MFC,Curvularia australiensis [15],1 µg/mL
same,MIC,Aspergillus flavus [16],1.51 µg/mL
same,MIC,Mucor hiemalis [17],0.86 µg/mL
same,MFC,Rhizopus arrhizus [18],4 µg/mL
same,MFC,Lomentospora prolificans,> 8 µg/mL
same,MIC,Penicillium sp. [19],0.75 µg/mL
same,MIC,Curvularia australiensis [20],1 µg/mL
same,MFC,Cryptococcus gattii [21],1 µg/mL
same,MFC,Scedosporium apiospermum [22],> 8 µg/mL
same,MIC,Lichtheimia corymbifera [23],1 µg/mL
same,MIC,[24],1 µg/mL
same,MFC,Talaromyces marneffei [25],> 4 µg/mL
same,MFC,Trichosporon inkin [26],1 µg/mL
same,MFC,Curvularia lunata [27],1 µg/mL
same,MIC,Fusarium oxysporum [28],2.5 µg/mL
same,MFC,Aspergillus flavus [29],> 4 µg/mL
same,MFC,Lichtheimia corymbifera [30],1 µg/mL
same,MIC,Candida tropicalis [31],0.38 µg/mL
same,MFC,[32],4 µg/mL
same,MIC,Trichosporon inkin [33],0.5 µg/mL
same,MFC,Aspergillus terreus [34],> 4 µg/mL
same,MIC,Clavispora lusitaniae [35],1.16 µg/mL
same,MFC,Absidia [36],1 µg/mL
same,MIC,Cryptococcus gattii [37],0.66 µg/mL
same,MFC,Cunninghamella [38],> 8 µg/mL
same,MFC,Nakaseomyces glabratus [39],0.5 µg/mL
same,MFC,Candida tropicalis [40],0.5 µg/mL
same,MFC,Geotrichum candidum [41],> 4 µg/mL
same,MFC,Mucor hiemalis [42],1 µg/mL
same,MFC,Aspergillus fumigatus [43],0.5 µg/mL
same,MFC,Penicillium sp. [44],> 4 µg/mL
same,MFC,Fusarium oxysporum [45],1 µg/mL
same,MIC,Rhizopus [46],2.08 µg/mL
same,MIC,Scedosporium apiospermum [47],2.66 µg/mL
same,MIC,Aspergillus terreus [48],2.82 µg/mL
same,MFC,Candida parapsilosis [49],4 µg/mL
same,MFC,Fusarium solani [50],> 8 µg/mL
same,MFC,Rhizomucor [51],1 µg/mL
same,MIC,Cunninghamella [52],2.25 µg/mL
same,MFC,Sporothrix schenckii [53],> 8 µg/mL
same,MIC,Rhizopus arrhizus [54],3 µg/mL
same,MFC,Rhizopus [55],2 µg/mL
same,MIC,Nakaseomyces glabratus [56],0.41 µg/mL
same,MFC,[57],2 µg/mL
same,MIC,Talaromyces marneffei [58],1.5 µg/mL
same,MIC,Absidia [59],0.8 µg/mL
same,MIC,[60],1 µg/mL
same,MFC,Pichia kudriavzevii [61],0.5 µg/mL
same,MIC,Mucor [62],0.73 µg/mL
same,MIC,Aspergillus niger [63],1 µg/mL
same,MIC,Candida parapsilosis [64],0.3 µg/mL
same,MFC,Candida albicans [65],2 µg/mL
same,MFC,Aspergillus niger [66],> 4 µg/mL
same,MIC,Curvularia lunata [67],0.75 µg/mL
same,MIC,Geotrichum candidum [68],1.5 µg/mL
same,MIC,[69],1 µg/mL
same,MIC,Fusarium solani [70],1 µg/mL

# Source: ChEMBL document CHEMBL1275524, “Activities of antifungal agents against yeasts and filamentous fungi: assessment according to the methodology of the European Committee on Antimicrobial Susceptibility Testing” (2008)
